Article PMC5074845 (ACS chemical biology, 2016)
Where “and” joins values, the source holds several entries; their conditions need not be identical. Equal entries are not always repeated. Where two headings read alike, the source gives them in different places. Values belong to the compound of their own block, whether it stands above or below them.

Assays:
NAPE-PLD [1] = biological target: T1, NAPE-PLD (Homo sapiens, UniProt Q6IQ20); test: Binding kinetics by surface plasmon resonance; conditions: for binding affinity compared with another bile acid: SPR, 25 °C, comparison in words
T1 sequence (Q6IQ20 48-393 limits assumed): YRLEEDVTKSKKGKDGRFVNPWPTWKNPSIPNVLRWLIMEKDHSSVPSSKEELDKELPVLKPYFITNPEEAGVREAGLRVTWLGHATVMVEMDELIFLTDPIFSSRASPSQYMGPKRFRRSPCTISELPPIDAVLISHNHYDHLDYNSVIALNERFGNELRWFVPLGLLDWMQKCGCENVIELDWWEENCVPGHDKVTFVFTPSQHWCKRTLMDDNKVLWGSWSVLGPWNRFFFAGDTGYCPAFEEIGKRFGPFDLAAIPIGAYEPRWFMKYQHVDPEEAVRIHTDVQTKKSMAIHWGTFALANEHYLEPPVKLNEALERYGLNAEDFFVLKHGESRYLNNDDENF

NAPE-PLD [2] = biological target: T1, NAPE-PLD; test: Fluorescence-based NAPE-PLD activity assay with substrate PED6; type: biochemical
How it was run: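 Recombinant human enzyme, purified by amylose then Ni-affinity and size exclusion. Enzyme at 25 nM in 50 mM Tris-HCl pH 8 was pre-incubated 1 h at room temperature with test bile acids (0–5 mM). PED6 was added to 10 μM final (1% DMSO/ethyl acetate). Fluorescence was read after 30 min at 25 °C in the dark ([…] filters). Monohydroxy bile acid was run with 0.2% w/v DCA.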

NAPE-PLD [3] = biological target: T1, NAPE-PLD; test: Elastic incoherent neutron scattering; conditions: DCA ~10 times the concentration of the enzyme, 280-307 K, D2O buffer
How it was run: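 Purified enzyme in D2O (five exchanges against 100× volume) at 100 mg/mL, with DCA at 0.00, 0.05, 0.15, 0.50 or 1.00% w/v (DCA:enzyme ratios 0–10). Elastic spectra were collected at […], ~3 h per point, on IN13 (up to 100 ps). <u2> came from the slope of ln elastic intensity versus Q2. Force constant came from the <u2>-versus-T slope under a quasi-harmonic approximation.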

NAPE-PLD [4] = conditions: without bile acid; cited from earlier work
NAPE-PLD [5] = biological target: T1, NAPE-PLD; test: Enzyme kinetics by UPLC-MS/MS in the presence of DCA; type: biochemical; conditions: for Km / maximum velocity (Vmax): DCA 0.2% w/v, 37 °C, 15 min, UPLC-MS/MS
How it was run: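 Recombinant enzyme was incubated with varying N-arachidonoyl-PE or N-palmitoyl-PE in 0.05 M Tris-HCl pH 7.4 with 0.2% w/v DCA, 15 min, 37 °C. Reactions were stopped with cold acetonitrile containing AEA-d4 or PEA-d4 internal standard, centrifuged, and the organic layer taken. Products (AEA, PEA) were quantified by UPLC-MS/MS MRM in positive ESI against weighted (1/x) calibration curves. Runs were in triplicate. Km and Vmax came from Michaelis–Menten fits.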

Compound: C[C@H](CCC(=O)O)[C@H]1CC[C@H]2[C@@H]3[C@H](O)C[C@@H]4C[C@H](O)CC[C@]4(C)[C@H]3C[C@H](O)[C@]12C [CA, cholic acid]
Kd (NAPE-PLD [1]): ~403 µM | binding affinity compared with another bile acid (NAPE-PLD [1]): ~tenfold lower binding affinity

Compound: C[C@H](CCC(=O)NCCC[N+](C)(C)CCCS(=O)(=O)[O-])[C@H]1CC[C@H]2[C@@H]3[C@H](O)C[C@@H]4C[C@H](O)CC[C@]4(C)[C@H]3C[C@H](O)[C@]12C [CHAPS]
binding affinity compared with another bile acid (NAPE-PLD [1]): ~tenfold lower

Compound: C[C@H](CCC(=O)O)[C@H]1CC[C@H]2[C@@H]3CC[C@@H]4C[C@H](O)CC[C@]4(C)[C@H]3C[C@H](O)[C@]12C [DCA, deoxycholic acid]
effect on protein flexibility (force constant k, mean square displacement) (NAPE-PLD [3]): the system lost flexibility | Kd (NAPE-PLD [1]): ~43 µM

Compound: CC(=O)O[C@H]1C[C@@]2(C)[C@@H](C[C@@H](O)[C@H]3[C@@]4(C)CC[C@@H](O)[C@@H](C)[C@@H]4CC[C@@]32C)/C1=C(\CCC=C(C)C)C(=O)O [FA, fusidic acid]
Kd (NAPE-PLD [1]): ~70 µM

Compound: C[C@H](CCC(=O)NCCS(=O)(=O)O)[C@H]1CC[C@H]2[C@@H]3[C@H](O)C[C@@H]4C[C@H](O)CC[C@]4(C)[C@H]3C[C@H](O)[C@]12C [TCA, taurocholic acid]
binding affinity compared with another bile acid (NAPE-PLD [1]): ~tenfold lower

Second part, led by results:

EC50 (NAPE-PLD [2]): ~4300 µM | Kd (NAPE-PLD [1]): ~25 µM
Compound: C[C@H](CCC(=O)O)[C@H]1CC[C@H]2[C@@H]3[C@H](O)C[C@@H]4C[C@H](O)CC[C@]4(C)[C@H]3CC[C@]12C [CDCA, chenodeoxycholic acid]

EC50 (NAPE-PLD [2]; read-out: EC50 of enzyme activation, enzyme 25 nM, PED6 substrate, 25 °C, 30 min): ~3600 µM
Compound: C[C@H](CCC(=O)NCC(=O)O)[C@H]1CC[C@H]2[C@@H]3[C@H](O)C[C@@H]4C[C@H](O)CC[C@]4(C)[C@H]3CC[C@]12C [GCDG]

Kd (NAPE-PLD [1]): ~20 µM
Compound: C[C@H](CCC(=O)O)[C@H]1CC[C@H]2[C@@H]3CC[C@@H]4C[C@H](O)CC[C@]4(C)[C@H]3CC[C@]12C [LCA, lithocholic acid]
effect on NAPE-PLD enzyme activity (NAPE-PLD [2]; bile acid alone, PED6 substrate): not able alone to solubilize the substrate and activate the membrane enzyme

Km (NAPE-PLD [5]): ~9 µM and 9.6 µM | rate of hydrolysis compared with N-palmitoyl-phosphatidylethanolamine (NAPE-PLD [5]; in the presence of deoxycholic acid): ~ 7 times
Compound: N-arachidonyl-phosphatidylethanolamine [N-arachidonoyl-PE]
Vmax (NAPE-PLD [4]): ~ 73 nmol/min/mg | maximum velocity (Vmax) (NAPE-PLD [5]): 1131 (± 124.4) nmol/min/mg protein and ~ 1131 nmol/min/mg protein

Km (NAPE-PLD [5]): ~9 µM and 9.2 µM
Compound: N-palmitoyl-phosphatidylethanolamine [N-palmitoyl-PE]
Vmax (NAPE-PLD [4]): ~ 98 nmol/min/mg | maximum velocity (Vmax) (NAPE-PLD [5]): 155.8 (± 38.36) nmol/min/mg protein and ~ 156 nmol/min/mg protein
